Data: ChEMBL document CHEMBL4311938, “Sirtuin inhibition and anti-cancer activities of ethyl 2-benzimidazole-5-carboxylate derivatives” (Medchemcomm, 2019)
The source made the active and inactive calls. The calls are words filed in the database; no cut-off is given here.

Tests used:
[1] = target: T1, NAD-dependent protein deacetylase sirtuin-1 (Homo sapiens, UniProt Q96EB6); test: Inhibition of human recombinant SIRT1 using p53 (379 to 382 residues) conjugated to AMC as substrate incubated for 45 mins in presence of NAD+ by fluorescence assay
T1 sequence (Q96EB6 whole entry): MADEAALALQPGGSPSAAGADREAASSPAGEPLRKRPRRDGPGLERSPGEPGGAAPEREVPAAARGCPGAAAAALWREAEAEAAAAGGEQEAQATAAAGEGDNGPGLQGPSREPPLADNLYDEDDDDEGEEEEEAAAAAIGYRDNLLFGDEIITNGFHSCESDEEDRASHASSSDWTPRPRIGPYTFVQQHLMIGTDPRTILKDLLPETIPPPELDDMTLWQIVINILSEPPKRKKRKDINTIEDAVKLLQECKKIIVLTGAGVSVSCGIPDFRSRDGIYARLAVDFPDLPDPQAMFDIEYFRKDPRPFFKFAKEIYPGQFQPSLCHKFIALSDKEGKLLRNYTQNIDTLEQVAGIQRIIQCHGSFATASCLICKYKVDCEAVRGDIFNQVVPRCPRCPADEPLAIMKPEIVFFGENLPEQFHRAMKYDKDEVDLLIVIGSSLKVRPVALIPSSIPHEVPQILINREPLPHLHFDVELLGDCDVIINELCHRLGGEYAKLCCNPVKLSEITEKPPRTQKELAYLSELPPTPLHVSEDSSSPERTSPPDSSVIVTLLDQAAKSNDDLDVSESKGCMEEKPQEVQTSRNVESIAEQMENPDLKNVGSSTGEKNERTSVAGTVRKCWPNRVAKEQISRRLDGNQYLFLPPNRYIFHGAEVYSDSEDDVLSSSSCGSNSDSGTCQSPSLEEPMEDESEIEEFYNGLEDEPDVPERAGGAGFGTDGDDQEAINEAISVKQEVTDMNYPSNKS

[2] = target: T2, NAD-dependent protein deacetylase sirtuin-2 (Homo sapiens, UniProt Q8IXJ6); test: Inhibition of human recombinant SIRT2 using p53 (317 to 320 residues) conjugated to AMC as substrate incubated for 45 mins in presence of NAD+ by fluorescence assay
T2 sequence (Q8IXJ6 whole entry): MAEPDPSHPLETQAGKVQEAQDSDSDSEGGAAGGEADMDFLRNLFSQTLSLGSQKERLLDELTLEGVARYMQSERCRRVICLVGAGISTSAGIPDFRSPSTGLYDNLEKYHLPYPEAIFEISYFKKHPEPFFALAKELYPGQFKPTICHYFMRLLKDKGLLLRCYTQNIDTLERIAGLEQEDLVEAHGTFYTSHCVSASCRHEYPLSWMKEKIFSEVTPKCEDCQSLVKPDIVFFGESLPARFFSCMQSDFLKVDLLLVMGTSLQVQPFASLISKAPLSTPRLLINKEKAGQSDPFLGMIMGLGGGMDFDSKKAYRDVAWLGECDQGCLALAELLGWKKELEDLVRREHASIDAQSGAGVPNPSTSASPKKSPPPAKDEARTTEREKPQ

[3] = target: T3, NAD-dependent protein deacetylase sirtuin-3, mitochondrial (Homo sapiens, UniProt Q9NTG7); test: Inhibition of human recombinant SIRT3 using p53 (317 to 320 residues) conjugated to AMC as substrate incubated for 45 mins in presence of NAD+ by fluorescence assay
T3 sequence (Q9NTG7 whole entry): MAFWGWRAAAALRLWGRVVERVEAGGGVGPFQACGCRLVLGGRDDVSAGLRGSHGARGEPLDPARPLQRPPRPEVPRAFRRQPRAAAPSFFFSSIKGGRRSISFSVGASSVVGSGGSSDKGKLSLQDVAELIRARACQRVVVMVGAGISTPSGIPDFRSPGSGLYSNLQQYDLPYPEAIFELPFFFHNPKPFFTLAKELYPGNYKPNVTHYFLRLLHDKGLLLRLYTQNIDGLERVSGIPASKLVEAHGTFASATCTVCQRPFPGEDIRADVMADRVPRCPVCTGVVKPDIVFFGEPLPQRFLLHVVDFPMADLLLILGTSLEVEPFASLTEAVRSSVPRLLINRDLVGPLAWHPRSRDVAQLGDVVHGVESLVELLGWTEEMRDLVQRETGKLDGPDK

[4] = target: T4, NAD-dependent protein deacetylase sirtuin-2 (Homo sapiens) (UniProt Q8IXJ6); test: Inhibition of SIRT2 in human H103 cells assessed as increase in acetylated alpha tubulin level at 5.83 uM after 72 hrs by Western blot analysis; assay type: cell-based
T4 sequence (whole entry): T2 sequence (Q8IXJ6 whole entry)
Summary of the method: (§1)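 H103 cells were seeded at 5 × 10^5 per well and treated either for 24 h or for 72 h. Lysates were run on SDS-PAGE and blotted to PVDF. Blocking in 5% skimmed milk with primary antibody was done overnight at 4 °C. HRP secondaries were anti-mouse 1:5000 and anti-rabbit 1:1000, 1 h at room temperature, with ECL detection. Acetylated protein was normalized to actin, then to total protein, then to untreated cells. Two independent experiments were run.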

[5] = target: T5, NAD-dependent protein deacetylase sirtuin-1 (Homo sapiens) (UniProt Q96EB6); test: Inhibition of SIRT1 in human H103 cells assessed as increase in acetylated p53 level at 5.83 uM after 72 hrs by Western blot analysis; assay type: cell-based; summary of the method: as §1
T5 sequence (whole entry): T1 sequence (Q96EB6 whole entry)

[6] = target: T5, NAD-dependent protein deacetylase sirtuin-1 (Homo sapiens); test: Inhibition of SIRT1 in human H103 cells assessed as increase in acetylated p53 level at 32 uM after 24 hrs by Western blot analysis; assay type: cell-based; summary of the method: as §1
[7] = target: T6, NAD-dependent protein deacetylase sirtuin-3, mitochondrial (Homo sapiens) (UniProt Q9NTG7); test: Inhibition of SIRT3 in human H103 cells assessed as growth inhibition after 72 hrs by MTT assay; assay type: cell-based
T6 sequence (whole entry): T3 sequence (Q9NTG7 whole entry)
Summary of the method: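 H103 cells (ECACC) were seeded at 5 × 10^3 per well and treated for 72 h with final DMSO below 1%. Viability was read by MTT: 4 h at 37 °C in 5% CO2, formazan dissolved in DMSO, absorbance at 570 nm. Proliferation was expressed as the ratio of treated to control absorbance. Experiments were run in triplicate. GI50 was determined.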

[8] = test system: H103; test: Cell cycle arrest in human H103 cells assessed as accumulation at G1 phase after 24 hrs by RNase/7-AAD staining based flow cytometry analysis (reference value: 38.8 %); assay type: functional
Summary of the method: (§2)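 H103 oral squamous carcinoma cells (ECACC) were seeded at 5 × 10^5 per well, left to adhere overnight and then treated for 24 h. Cells were trypsinized, washed in PBS and fixed in ice-cold 70% ethanol for 30 min at 4 °C. They were stained with RNase plus 7-AAD in staining buffer, and DNA content was read by imaging flow cytometry at 488 nm. G1 = 2N, G2/M = 4N.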

[9] = test system: H103; test: Cell cycle arrest in human H103 cells assessed as accumulation at S phase after 24 hrs by RNase/7-AAD staining based flow cytometry analysis (reference value: 18 %); assay type: functional; summary of the method: as §2
[10] = test system: H103; test: Cell cycle arrest in human H103 cells assessed as accumulation at G2/M phase after 24 hrs by RNase/7-AAD staining based flow cytometry analysis (reference value: 36.5 %); assay type: functional; summary of the method: as §2
[11] = test system: H103; test: Induction of apoptosis in human H103 cells assessed as viable cells after 24 hrs by AnnexinV-FLTC/propidium iodide staining based flow cytometry (reference value: 29.4 %); assay type: functional
[12] = test system: H103; test: Induction of apoptosis in human H103 cells assessed as early apoptotic cells after 24 hrs by AnnexinV-FLTC/propidium iodide staining based flow cytometry (reference value: 0.01 %); assay type: functional
[13] = test system: H103; test: Induction of apoptosis in human H103 cells assessed as late apoptotic cells after 24 hrs by AnnexinV-FLTC/propidium iodide staining based flow cytometry (reference value: 1.32 %); assay type: functional
[14] = test system: H103; test: Induction of apoptosis in human H103 cells assessed as necrotic cells after 24 hrs by AnnexinV-FLTC/propidium iodide staining based flow cytometry (reference value: 7.49 %); assay type: functional

| SMILES | IC50 [1] [µM] | IC50 [2] [µM] | IC50 [3] [µM] | inhibition [4] | inhibition [5] | inhibition [6] | GI50 [7] [µM] | Activity [8] [%] | Activity [9] [%] | Activity [10] [%] | Activity [11] [%] | Activity [12] [%] | Activity [13] [%] | Activity [14] [%] |
| --- | --- | --- | --- | --- | --- | --- | --- | --- | --- | --- | --- | --- | --- | --- |
| CCOC(=O)c1ccc2[nH]c(-c3ccc(OC(F)(F)F)cc3)nc2c1 | > 50 | > 50 | > 50 |  |  |  |  |  |  |  |  |  |  |  |
| CCOC(=O)c1ccc2[nH]c(-c3ccc(Br)cc3)nc2c1 | > 50 | 45.8 | > 50 |  |  |  |  |  |  |  |  |  |  |  |
| CCOC(=O)c1ccc2[nH]c(-c3ccc(C(F)(F)F)cc3)nc2c1 | > 50 | > 50 | > 50 |  |  |  |  |  |  |  |  |  |  |  |
| CCOC(=O)c1ccc2[nH]c(-c3ccc4c(c3)OCO4)nc2c1 | 7.7 | 5.6 | 9.8 | Active | inactive | inactive | 5.83 | 8.1 | 20.3 | 43.2 | 90.6 | 0.04 | 7.82 | 11.3 |
| CCOC(=O)c1ccc2[nH]c(-c3ccc(Cl)cc3)nc2c1 | 33.6 | 30.5 |  |  |  |  |  |  |  |  |  |  |  |  |
